Experimental data as given in ChEMBL document CHEMBL1156332, “Polysubstituted pyrazoles, part 6. Synthesis of some 1-(4-chlorophenyl)-4-hydroxy-1H-pyrazol-3-carbonyl derivatives linked to nitrogenous heterocyclic ring systems as potential antitumor agents” (2010).

Assays:
Assay type in all cases: functional
HL-60(TB) = test: Growth inhibition of human HL-60(TB) cells after 48 hrs by sulforhodamine B assay; settings: HL-60, 48 h
How it was run: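 NCI 60-cell panel. Cells were preincubated 24 h at 37 °C in 5% CO2, then time-zero plates were TCA-fixed. Drugs were dissolved in DMSO and given at five concentrations (10-fold or half-log dilutions) for 48 h. Suspension cells were fixed with TCA (16% final), stained with 0.4% SRB and read at 515 nm. GI50 is the concentration giving 50% decrease in net growth, taken from log concentration–growth curves.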

K562 = test: Growth inhibition of human K562 cells after 48 hrs by sulforhodamine B assay; settings: K562, 48 h
How it was run: (§1)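 NCI 60-line panel, five concentrations (0.01–100 µM) from DMSO stock diluted in medium with gentamicin. Cells were plated 24 h before dosing, with time-zero plates fixed at drug addition, then exposed 48 h at 37 °C, 5% CO₂. Adherent cells were fixed with cold TCA (10% final) and suspension cells with 16% TCA. Staining used 0.4% SRB, solubilised in 10 mM Tris and read at 515 nm. GI₅₀ was taken from log concentration–% growth curves.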

RPMI-8226 = test: Growth inhibition of human RPMI8226 cells after 48 hrs by sulforhodamine B assay; settings: RPMI-8226, 48 h; how it was run: as §1
A549 = test: Growth inhibition of human A549 cells after 48 hrs by sulforhodamine B assay; settings: A549, 48 h; how it was run: as §1
HOP-62 = test: Growth inhibition of human HOP62 cells after 48 hrs by sulforhodamine B assay; settings: HOP-62, 48 h; how it was run: as §1
NCI-H23 = test: Growth inhibition of human NCI-H23 cells after 48 hrs by sulforhodamine B assay; settings: NCI-H23, 48 h; how it was run: as §1
NCI-H460 = test: Growth inhibition of human NCI-H460 cells after 48 hrs by sulforhodamine B assay; settings: NCI-H460, 48 h; how it was run: as §1
HCC 2998 = test: Growth inhibition of human HCC2998 cells after 48 hrs by sulforhodamine B assay; settings: HCC 2998, 48 h; how it was run: as §1
HCT-15 = test: Growth inhibition of human HCT15 cells after 48 hrs by sulforhodamine B assay; settings: HCT-15, 48 h; how it was run: as §1
HT-29 = test: Growth inhibition of human HT-29 cells after 48 hrs by sulforhodamine B assay; settings: HT-29, 48 h; how it was run: as §1
SW-620 = test: Growth inhibition of human SW620 cells after 48 hrs by sulforhodamine B assay; settings: SW-620, 48 h
How it was run: (§2)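 Adherent lines plated and held 24 h at 37 °C, 5% CO2, 100% humidity; time-zero plates TCA-fixed at drug addition. Drugs from DMSO stocks were made into five concentrations by 10-fold or half-log serial dilution and applied for 48 h continuous exposure. Cells were fixed with cold TCA (10% final) for 60 min at 4 °C, then stained with 0.4% SRB in 1% acetic acid for 10 min. Dye was solubilized in 10 mM Tris base and read at 515 nm. GI50 was taken from log concentration–growth curves.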

SF-268 = test: Growth inhibition of human SF268 cells after 48 hrs by sulforhodamine B assay; settings: SF-268, 48 h; how it was run: as §1
SF-539 = test: Growth inhibition of human SF539 cells after 48 hrs by sulforhodamine B assay; settings: SF-539, 48 h; how it was run: as §2
SNB-75 = test: Growth inhibition of human SNB75 cells after 48 hrs by sulforhodamine B assay; settings: SNB-75, 48 h; how it was run: as §2
U-251 = test: Growth inhibition of human U251 cells after 48 hrs by sulforhodamine B assay; settings: U-251, 48 h; how it was run: as §2
LOX IMVI = test: Growth inhibition of human LOXIMVI cells after 48 hrs by sulforhodamine B assay; how it was run: as §1
M14 = test: Growth inhibition of human M14 cells after 48 hrs by sulforhodamine B assay; settings: M14, 48 h; how it was run: as §1
SK-MEL-28 = test: Growth inhibition of human SK-MEL-28 cells after 48 hrs by sulforhodamine B assay; settings: SK-MEL-28, 48 h; how it was run: as §2
OVCAR-3 = test: Growth inhibition of human OVCAR-3 cells after 48 hrs by sulforhodamine B assay; settings: OVCAR-3, 48 h; how it was run: as §1
OVCAR-5 = test: Growth inhibition of human OVCAR5 cells after 48 hrs by sulforhodamine B assay; settings: OVCAR-5, 48 h; how it was run: as §1
OVCAR-8 = test: Growth inhibition of human OVCAR8 cells after 48 hrs by sulforhodamine B assay; settings: OVCAR-8, 48 h; how it was run: as §1
SK-OV-3 = test: Growth inhibition of human SKOV3 cells after 48 hrs by sulforhodamine B assay; settings: SK-OV-3, 48 h; how it was run: as §2
786-0 = test: Growth inhibition of human 786-0 cells after 48 hrs by sulforhodamine B assay; settings: 786-0, 48 h; how it was run: as §1
A498 = test: Growth inhibition of human A498 cells after 48 hrs by sulforhodamine B assay; settings: A498, 48 h; how it was run: as §1
CAKI-1 = test: Growth inhibition of human Caki1 cells after 48 hrs by sulforhodamine B assay; settings: CAKI-1, 48 h; how it was run: as §1
RXF 393 = test: Growth inhibition of human […] cells after 48 hrs by sulforhodamine B assay; settings: RXF 393, 48 h; how it was run: as §1
SN12C = test: Growth inhibition of human SN12C cells after 48 hrs by sulforhodamine B assay; how it was run: as §2
UO-31 = test: Growth inhibition of human UO31 cells after 48 hrs by sulforhodamine B assay; settings: UO-31, 48 h; how it was run: as §2
[1] = Growth inhibition of human Hs 578T cells after 48 hrs by sulforhodamine B assay; how it was run: as §1
MDA-MB-435 = test: Growth inhibition of human MDA-MB-435 cells after 48 hrs by sulforhodamine B assay; settings: MDA-MB-435, 48 h; how it was run: as §1
T47D = test: Growth inhibition of human T47D cells after 48 hrs by sulforhodamine B assay; how it was run: as §2
MDA-MB-468 = test: Growth inhibition of human MDA-MB-468 cells after 48 hrs by sulforhodamine B assay; settings: MDA-MB-468, 48 h; how it was run: as §1
[2] = Cytotoxicity against human leukemia cells after 48 hrs by sulforhodamine B assay; settings: Leukemia cell
How it was run: (§3)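 NCI five-dose screen: about 60 human tumour lines grouped into nine subpanels were plated and incubated 24 h before dosing. Compounds went in as DMSO stock and were diluted in medium to five final concentrations (0.01–100 µM). Exposure was 48 h continuous at 37 °C, 5% CO₂, followed by TCA fixation and SRB staining read at 515 nm. Per-line GI₅₀, TGI and LC₅₀ came from log concentration–% growth curves, averaged per subpanel as MG-MID.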

[3] = Cytotoxicity against human CNS cancer cells after 48 hrs by sulforhodamine B assay; settings: Cancer cell lines; how it was run: as §3
[4] = Cytotoxicity against human ovarian cancer cells after 48 hrs by sulforhodamine B assay; settings: Cancer cell lines; how it was run: as §3
[5] = Cytotoxicity against human renal cancer cells after 48 hrs by sulforhodamine B assay; settings: Cancer cell lines; how it was run: as §3
[6] = Cytotoxicity against human prostate cancer cells after 48 hrs by sulforhodamine B assay; settings: Cancer cell lines; how it was run: as §3
[7] = Cytotoxicity against human breast cancer cells after 48 hrs by sulforhodamine B assay; settings: Cancer cell lines; how it was run: as §3

## Cc1c2c(nn1C(=O)c1nn(-c3ccc(Cl)cc3)cc1O)-c1ccccc1CC2
HL-60(TB)
  GI50: 0.051 µM
K562
  GI50: 0.03 µM
RPMI-8226
  GI50: 0.038 µM
A549
  GI50: 0.034 µM
HOP-62
  GI50: 0.044 µM
NCI-H23
  GI50: 0.041 µM
NCI-H460
  GI50: 0.028 µM
HCC 2998
  GI50: 0.502 µM
HCT-15
  GI50: 0.052 µM
HT-29
  GI50: 0.241 µM
SW-620
  GI50: 0.36 µM
SF-268
  GI50: 0.048 µM
SF-539
  GI50: 0.041 µM
SNB-75
  GI50: 0.029 µM
U-251
  GI50: 0.031 µM
LOX IMVI
  GI50: 0.075 µM
M14
  GI50: 0.096 µM
SK-MEL-28
  GI50: 0.092 µM
OVCAR-3
  GI50: 0.099 µM
OVCAR-5
  GI50: 0.072 µM
OVCAR-8
  GI50: 0.053 µM
SK-OV-3
  GI50: 0.16 µM
786-0
  GI50: 0.319 µM
A498
  GI50: 0.024 µM
CAKI-1
  GI50: 0.127 µM
RXF 393
  GI50: 0.047 µM
SN12C
  GI50: 0.041 µM
UO-31
  GI50: 0.099 µM
[1]
  GI50: 0.021 µM
MDA-MB-435
  GI50: 0.037 µM
T47D
  GI50: 0.059 µM
MDA-MB-468
  GI50: 0.262 µM
[2]
  GI50: 0.042 µM
  TGI: 10.2 µM
[3]
  GI50: 0.036 µM
  TGI: 69.1 µM
[4]
  GI50: 0.115 µM
  TGI: 83.6 µM
[5]
  GI50: 0.092 µM
  TGI: 67.7 µM
[6]
  GI50: 0.044 µM
[7]
  GI50: 0.082 µM
  TGI: 91.7 µM

## N#Cc1cnn(C(=O)c2nn(-c3ccc(Cl)cc3)cc2O)c1N
HL-60(TB)
  GI50: 0.33 µM
K562
  GI50: 0.25 µM
RPMI-8226
  GI50: 0.21 µM
A549
  GI50: 0.2 µM
HOP-62
  GI50: 0.34 µM
NCI-H23
  GI50: 0.37 µM
NCI-H460
  GI50: 0.19 µM
HCC 2998
  GI50: 0.65 µM
HCT-15
  GI50: 0.34 µM
HT-29
  GI50: 1.19 µM
SW-620
  GI50: 0.52 µM
SF-268
  GI50: 0.46 µM
SF-539
  GI50: 0.32 µM
SNB-75
  GI50: 0.25 µM
U-251
  GI50: 0.29 µM
LOX IMVI
  GI50: 0.44 µM
M14
  GI50: 0.48 µM
SK-MEL-28
  GI50: 0.63 µM
OVCAR-3
  GI50: 0.55 µM
OVCAR-5
  GI50: 0.64 µM
OVCAR-8
  GI50: 0.48 µM
SK-OV-3
  GI50: 0.52 µM
786-0
  GI50: 0.66 µM
A498
  GI50: 0.17 µM
CAKI-1
  GI50: 0.28 µM
RXF 393
  GI50: 0.51 µM
SN12C
  GI50: 0.35 µM
UO-31
  GI50: 0.3 µM
[1]
  GI50: 0.19 µM
MDA-MB-435
  GI50: 0.29 µM
T47D
  GI50: 0.3 µM
MDA-MB-468
  GI50: 0.95 µM
[2]
  GI50: 0.27 µM
  LC50 (concentration killing 50% of cells): 44.3 µM
  TGI: 3.23 µM
[3]
  GI50: 0.32 µM
  LC50: 74.7 µM
  TGI: 23.1 µM
[4]
  GI50: 0.5 µM
  LC50 (50% lethal concentration): 88.5 µM
  TGI: 19.6 µM
[5]
  GI50: 0.36 µM
  LC50: 75 µM
  TGI: 8.99 µM
[6]
  GI50: 0.45 µM
  TGI: 13.4 µM
[7]
  GI50: 0.43 µM
  LC50: 64.3 µM
  TGI: 14.4 µM

## CC1=NN(C(=O)c2nn(-c3ccc(Cl)cc3)cc2O)C(=O)C1
HL-60(TB)
  GI50: 1.17 µM
K562
  GI50: 0.65 µM
RPMI-8226
  GI50: 1.66 µM
A549
  GI50: 0.82 µM
HOP-62
  GI50: 1.33 µM
NCI-H23
  GI50: 2.9 µM
NCI-H460
  GI50: 0.37 µM
HCC 2998
  GI50: 3.67 µM
HCT-15
  GI50: 0.68 µM
HT-29
  GI50: 6.16 µM
SW-620
  GI50: 3.41 µM
SF-268
  GI50: 0.49 µM
SF-539
  GI50: 1.7 µM
SNB-75
  GI50: 0.53 µM
U-251
  GI50: 0.41 µM
LOX IMVI
  GI50: 1.55 µM
M14
  GI50: 1.78 µM
SK-MEL-28
  GI50: 3.06 µM
OVCAR-3
  GI50: 1.21 µM
OVCAR-5
  GI50: 3.32 µM
OVCAR-8
  GI50: 1.49 µM
SK-OV-3
  GI50: 1.53 µM
786-0
  GI50: 6.45 µM
A498
  GI50: 0.45 µM
CAKI-1
  GI50: 1.06 µM
RXF 393
  GI50: 15.4 µM
SN12C
  GI50: 1.42 µM
UO-31
  GI50: 0.67 µM
[1]
  GI50: 0.28 µM
MDA-MB-435
  GI50: 1.2 µM
T47D
  GI50: 2.66 µM
MDA-MB-468
  GI50: 4.57 µM
[2]
  GI50: 1.03 µM
  TGI: 52.9 µM
[3]
  GI50: 1.09 µM
  TGI: 79.6 µM
[4]
  GI50: 1.74 µM
  TGI: 83.8 µM
[5]
  GI50: 1.67 µM
  TGI: 77 µM
[6]
  GI50: 5.22 µM
[7]
  GI50: 2.02 µM
  TGI: 90.1 µM
